# Experimental data taken from publication PMC3270411 (Chemistry & biology, 2012).
# Like-named read-outs stand apart in the source and are kept apart here.
# What was measured:
# Assay type in all cases: cell-based
# [1] = molecular target: MARK2 (Homo sapiens, UniProt Q7KZI7); assay: KiNativ cellular kinase profiling; conditions: for Percent inhibition of kinase labeling by ATP-biotin: A375 cells, 1 μM, 3 hours, MARK2, labeling site Lys1; for inhibition at 1 µM: A-375, read-out: Percent inhibition of kinase labeling by ATP-biotin
# [2] = molecular target: T1, PKD2 (Homo sapiens, UniProt Q9BZL6); assay: KiNativ cellular kinase profiling; conditions: for Percent inhibition of kinase labeling by ATP-biotin: A375 cells, 1 μM, 3 hours, PKD2, labeling site Lys1; for inhibition at 1 µM: A-375, read-out: Percent inhibition of kinase labeling by ATP-biotin
# T1 sequence (Q9BZL6 1-878): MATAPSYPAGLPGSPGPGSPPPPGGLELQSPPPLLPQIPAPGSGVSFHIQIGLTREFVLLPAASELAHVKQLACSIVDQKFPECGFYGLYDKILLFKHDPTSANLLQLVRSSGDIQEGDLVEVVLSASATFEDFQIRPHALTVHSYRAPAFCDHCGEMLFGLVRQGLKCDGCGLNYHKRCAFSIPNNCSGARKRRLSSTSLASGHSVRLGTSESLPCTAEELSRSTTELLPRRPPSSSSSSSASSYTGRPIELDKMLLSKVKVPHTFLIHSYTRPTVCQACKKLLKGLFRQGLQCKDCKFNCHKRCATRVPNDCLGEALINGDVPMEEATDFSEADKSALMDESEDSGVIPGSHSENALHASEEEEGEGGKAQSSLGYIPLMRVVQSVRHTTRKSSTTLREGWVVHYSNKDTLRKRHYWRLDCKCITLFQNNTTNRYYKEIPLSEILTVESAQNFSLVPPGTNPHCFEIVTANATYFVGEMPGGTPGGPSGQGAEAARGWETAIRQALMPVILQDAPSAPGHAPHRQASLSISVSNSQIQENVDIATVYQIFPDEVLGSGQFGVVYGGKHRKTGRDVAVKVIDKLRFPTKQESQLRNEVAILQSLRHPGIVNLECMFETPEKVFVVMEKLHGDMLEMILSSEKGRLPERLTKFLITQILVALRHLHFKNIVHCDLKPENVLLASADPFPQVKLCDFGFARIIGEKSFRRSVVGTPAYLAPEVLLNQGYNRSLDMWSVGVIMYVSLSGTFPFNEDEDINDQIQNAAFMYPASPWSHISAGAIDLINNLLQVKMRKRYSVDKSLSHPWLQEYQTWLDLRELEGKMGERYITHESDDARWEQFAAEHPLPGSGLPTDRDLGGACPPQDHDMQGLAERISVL
# [3] = system: MAP2K1,MAP2K2; assay: KiNativ cellular kinase profiling; conditions: A375 cells, 1 μM, 3 hours; MAP2K1,MAP2K2, labeling site Lys2
# [4] = molecular target: IRAK1 (Homo sapiens, UniProt P51617); assay: KiNativ cellular kinase profiling; conditions: for Percent inhibition of kinase labeling by ATP-biotin: A375 cells, 1 μM, 3 hours, IRAK1, labeling site Lys2; for inhibition at 1 µM: A-375, read-out: Percent inhibition of kinase labeling by ATP-biotin
# [5] = molecular target: PIP5K3 (Homo sapiens, UniProt Q9Y2I7); assay: KiNativ cellular kinase profiling; conditions: for Percent inhibition of kinase labeling by ATP-biotin: A375 cells, 1 μM, 3 hours, PIP5K3, labeling site ATP; for inhibition at 1 µM: A-375, read-out: Percent inhibition of kinase labeling by ATP-biotin
# [6] = molecular target: T2, ITPK1 (Homo sapiens, UniProt Q13572); assay: KiNativ cellular kinase profiling; conditions: for Percent inhibition of kinase labeling by ATP-biotin: A375 cells, 1 μM, 3 hours, ITPK1, labeling site ATP; for inhibition at 1 µM: A-375, read-out: Percent inhibition of kinase labeling by ATP-biotin
# T2 sequence (Q13572 1-414): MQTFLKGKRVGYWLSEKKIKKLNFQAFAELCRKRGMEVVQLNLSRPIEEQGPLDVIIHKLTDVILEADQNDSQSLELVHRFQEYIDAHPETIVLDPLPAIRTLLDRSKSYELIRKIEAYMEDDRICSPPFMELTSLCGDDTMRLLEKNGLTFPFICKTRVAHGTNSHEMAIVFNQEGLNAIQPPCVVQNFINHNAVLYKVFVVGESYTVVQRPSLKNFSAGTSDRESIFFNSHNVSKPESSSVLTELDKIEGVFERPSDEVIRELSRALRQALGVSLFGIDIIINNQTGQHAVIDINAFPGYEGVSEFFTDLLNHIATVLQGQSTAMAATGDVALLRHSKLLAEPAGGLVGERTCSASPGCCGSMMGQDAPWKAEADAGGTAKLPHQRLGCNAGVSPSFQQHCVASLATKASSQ
# [7] = molecular target: T3, AurA (Homo sapiens, UniProt O14965); assay: KiNativ cellular kinase profiling; conditions: for Percent inhibition of kinase labeling by ATP-biotin: A375 cells, 1 μM, 3 hours, AurA, labeling site Lys2; for inhibition at 1 µM: A-375, read-out: Percent inhibition of kinase labeling by ATP-biotin
# T3 sequence (O14965 1-403): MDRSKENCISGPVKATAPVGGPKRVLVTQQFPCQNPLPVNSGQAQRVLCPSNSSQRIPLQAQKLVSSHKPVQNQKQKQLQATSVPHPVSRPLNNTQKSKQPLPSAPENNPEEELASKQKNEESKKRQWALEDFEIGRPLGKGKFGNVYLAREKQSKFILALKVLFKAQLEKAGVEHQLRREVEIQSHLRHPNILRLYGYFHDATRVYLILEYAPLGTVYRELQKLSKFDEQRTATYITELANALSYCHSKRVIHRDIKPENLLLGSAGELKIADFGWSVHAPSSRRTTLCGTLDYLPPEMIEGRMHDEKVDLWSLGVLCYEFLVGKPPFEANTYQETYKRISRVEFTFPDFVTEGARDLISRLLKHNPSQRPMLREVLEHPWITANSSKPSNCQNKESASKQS
# [8] = system: ABL,ARG; assay: KiNativ cellular kinase profiling; conditions: A375 cells, 1 μM, 3 hours, labeling site Lys1
# [9] = system: c-Jun phosphorylation (pSer73) in HeLa cells; assay: LanthaScreen TR-FRET c-Jun phosphorylation assay in HeLa cells; conditions: read-out: p-c-Jun EC50 (nM) Hela
# How it was run: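 HeLa cells stably expressing GFP-c-Jun(1–79), 10,000/well in Opti-MEM with 0.5% charcoal/dextran-treated FBS, 25 mM Hepes pH 7.3, no phenol red; overnight. Pretreated 90 min with compound, then 30 min with 5 ng/ml TNF-α. Lysed in buffer containing 2 nM terbium anti-c-Jun pSer73 antibody; 60 min equilibration at room temperature. TR-FRET: excitation 340 nm, ratio Em 520/Em 490.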
# [10] = molecular target: ROCK1 (Homo sapiens, UniProt Q13464); assay: KiNativ cellular kinase profiling; conditions: for Percent inhibition of kinase labeling by ATP-biotin: A375 cells, 1 μM, 3 hours, ROCK1, labeling site Other; for inhibition at 1 µM: A-375, read-out: Percent inhibition of kinase labeling by ATP-biotin
# [11] = system: c-Jun phosphorylation and Erk, p38, JNK, Akt, Stat, NF-κB and Rsk pathway nodes; assay: microscopy-based cellular pathway profiling with phospho-specific antibodies; conditions: phospho-specific antibody microscopy
# [12] = Hela cells, TNF-α stimulation, TR-FRET
# PIP5K3, sequence (Q9Y2I7 whole entry): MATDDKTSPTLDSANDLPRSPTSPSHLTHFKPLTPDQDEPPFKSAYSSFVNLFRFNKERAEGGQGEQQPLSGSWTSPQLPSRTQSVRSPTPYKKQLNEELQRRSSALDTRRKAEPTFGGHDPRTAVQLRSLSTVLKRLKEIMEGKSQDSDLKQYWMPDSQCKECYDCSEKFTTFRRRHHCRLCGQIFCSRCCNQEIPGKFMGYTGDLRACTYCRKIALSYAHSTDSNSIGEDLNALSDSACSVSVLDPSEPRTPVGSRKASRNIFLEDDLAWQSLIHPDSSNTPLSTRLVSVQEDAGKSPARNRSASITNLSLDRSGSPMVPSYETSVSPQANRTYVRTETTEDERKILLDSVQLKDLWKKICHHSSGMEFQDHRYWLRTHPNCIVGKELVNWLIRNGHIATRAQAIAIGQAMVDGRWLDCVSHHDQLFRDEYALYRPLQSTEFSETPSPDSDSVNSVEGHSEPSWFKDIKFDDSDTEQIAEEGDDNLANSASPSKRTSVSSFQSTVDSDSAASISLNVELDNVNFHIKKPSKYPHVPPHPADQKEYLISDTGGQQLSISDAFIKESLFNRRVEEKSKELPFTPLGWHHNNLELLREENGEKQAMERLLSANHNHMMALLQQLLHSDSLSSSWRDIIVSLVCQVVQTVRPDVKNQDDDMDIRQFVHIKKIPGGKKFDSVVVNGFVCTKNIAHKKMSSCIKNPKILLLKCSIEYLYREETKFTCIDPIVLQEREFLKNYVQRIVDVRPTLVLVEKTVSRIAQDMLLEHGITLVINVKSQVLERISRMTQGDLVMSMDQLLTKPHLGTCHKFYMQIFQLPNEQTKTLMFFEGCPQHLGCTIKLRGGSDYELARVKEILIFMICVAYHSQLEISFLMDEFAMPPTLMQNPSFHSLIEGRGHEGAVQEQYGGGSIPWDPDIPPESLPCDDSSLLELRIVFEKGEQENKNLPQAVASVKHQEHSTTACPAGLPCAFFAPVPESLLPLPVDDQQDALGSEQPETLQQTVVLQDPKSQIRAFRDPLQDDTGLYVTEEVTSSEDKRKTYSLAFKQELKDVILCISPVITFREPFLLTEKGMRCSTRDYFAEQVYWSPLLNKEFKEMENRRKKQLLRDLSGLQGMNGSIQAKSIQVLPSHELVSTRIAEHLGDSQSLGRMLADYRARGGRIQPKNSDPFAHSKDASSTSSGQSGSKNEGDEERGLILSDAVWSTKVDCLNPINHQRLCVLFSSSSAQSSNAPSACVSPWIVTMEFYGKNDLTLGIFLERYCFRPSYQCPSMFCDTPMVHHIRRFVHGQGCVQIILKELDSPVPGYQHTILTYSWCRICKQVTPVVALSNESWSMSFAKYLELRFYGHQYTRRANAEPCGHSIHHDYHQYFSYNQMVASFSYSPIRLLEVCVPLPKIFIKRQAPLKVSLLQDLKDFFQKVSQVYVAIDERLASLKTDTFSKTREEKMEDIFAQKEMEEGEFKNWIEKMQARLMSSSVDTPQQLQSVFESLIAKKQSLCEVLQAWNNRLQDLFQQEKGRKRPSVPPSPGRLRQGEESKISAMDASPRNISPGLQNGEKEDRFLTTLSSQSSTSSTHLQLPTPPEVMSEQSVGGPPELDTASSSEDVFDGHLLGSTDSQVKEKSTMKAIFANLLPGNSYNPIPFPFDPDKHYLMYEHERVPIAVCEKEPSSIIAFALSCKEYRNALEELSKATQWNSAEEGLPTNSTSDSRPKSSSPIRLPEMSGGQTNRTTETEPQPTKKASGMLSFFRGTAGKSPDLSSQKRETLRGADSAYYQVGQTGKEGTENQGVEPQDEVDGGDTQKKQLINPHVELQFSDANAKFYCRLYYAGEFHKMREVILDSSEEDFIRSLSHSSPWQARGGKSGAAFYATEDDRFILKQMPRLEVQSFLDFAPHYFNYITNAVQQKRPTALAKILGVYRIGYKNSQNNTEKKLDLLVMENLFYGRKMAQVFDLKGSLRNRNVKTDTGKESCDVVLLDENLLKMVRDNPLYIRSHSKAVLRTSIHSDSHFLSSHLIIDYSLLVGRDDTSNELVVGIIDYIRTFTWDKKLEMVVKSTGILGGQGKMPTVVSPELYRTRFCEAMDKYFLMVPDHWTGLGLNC
# IRAK1, sequence (P51617 whole entry, species assumed): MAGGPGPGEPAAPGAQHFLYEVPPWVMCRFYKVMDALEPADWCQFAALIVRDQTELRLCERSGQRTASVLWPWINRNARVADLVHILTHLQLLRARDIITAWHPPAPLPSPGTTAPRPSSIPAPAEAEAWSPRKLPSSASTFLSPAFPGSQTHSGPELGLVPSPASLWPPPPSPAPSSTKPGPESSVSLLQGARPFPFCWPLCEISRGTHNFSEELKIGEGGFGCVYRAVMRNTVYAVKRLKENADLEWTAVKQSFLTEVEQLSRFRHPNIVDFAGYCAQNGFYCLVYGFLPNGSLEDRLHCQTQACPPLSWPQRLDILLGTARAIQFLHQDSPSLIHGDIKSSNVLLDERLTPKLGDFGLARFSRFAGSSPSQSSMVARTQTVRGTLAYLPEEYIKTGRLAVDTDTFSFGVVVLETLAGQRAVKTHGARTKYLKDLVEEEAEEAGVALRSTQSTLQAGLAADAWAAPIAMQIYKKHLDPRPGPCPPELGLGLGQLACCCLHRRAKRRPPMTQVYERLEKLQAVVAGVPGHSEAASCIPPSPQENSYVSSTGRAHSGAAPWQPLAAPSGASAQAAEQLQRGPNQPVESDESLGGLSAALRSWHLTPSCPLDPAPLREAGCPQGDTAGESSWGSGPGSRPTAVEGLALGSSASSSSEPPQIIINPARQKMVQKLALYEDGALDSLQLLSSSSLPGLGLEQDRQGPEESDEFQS
# MARK2, sequence (Q7KZI7 whole entry): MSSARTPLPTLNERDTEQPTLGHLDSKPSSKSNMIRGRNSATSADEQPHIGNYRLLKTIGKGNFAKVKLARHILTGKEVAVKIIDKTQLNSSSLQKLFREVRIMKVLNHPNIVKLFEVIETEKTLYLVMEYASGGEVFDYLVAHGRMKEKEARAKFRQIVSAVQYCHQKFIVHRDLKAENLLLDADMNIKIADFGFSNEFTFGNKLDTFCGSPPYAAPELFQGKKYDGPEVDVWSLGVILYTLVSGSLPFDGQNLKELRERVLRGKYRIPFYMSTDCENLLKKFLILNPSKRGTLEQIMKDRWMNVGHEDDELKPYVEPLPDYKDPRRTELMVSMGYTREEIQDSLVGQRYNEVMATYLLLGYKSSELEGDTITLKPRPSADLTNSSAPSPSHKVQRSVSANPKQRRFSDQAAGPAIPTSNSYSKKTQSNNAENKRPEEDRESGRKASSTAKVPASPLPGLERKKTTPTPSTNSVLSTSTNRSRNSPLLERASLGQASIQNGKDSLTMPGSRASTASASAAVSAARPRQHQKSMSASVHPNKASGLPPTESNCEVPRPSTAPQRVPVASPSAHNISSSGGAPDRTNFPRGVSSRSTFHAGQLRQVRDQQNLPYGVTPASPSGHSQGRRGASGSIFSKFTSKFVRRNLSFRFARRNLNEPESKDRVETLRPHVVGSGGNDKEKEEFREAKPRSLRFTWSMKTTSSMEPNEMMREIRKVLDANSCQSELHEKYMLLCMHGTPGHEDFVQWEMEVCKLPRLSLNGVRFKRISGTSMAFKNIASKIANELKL
# ROCK1, sequence (Q13464 whole entry): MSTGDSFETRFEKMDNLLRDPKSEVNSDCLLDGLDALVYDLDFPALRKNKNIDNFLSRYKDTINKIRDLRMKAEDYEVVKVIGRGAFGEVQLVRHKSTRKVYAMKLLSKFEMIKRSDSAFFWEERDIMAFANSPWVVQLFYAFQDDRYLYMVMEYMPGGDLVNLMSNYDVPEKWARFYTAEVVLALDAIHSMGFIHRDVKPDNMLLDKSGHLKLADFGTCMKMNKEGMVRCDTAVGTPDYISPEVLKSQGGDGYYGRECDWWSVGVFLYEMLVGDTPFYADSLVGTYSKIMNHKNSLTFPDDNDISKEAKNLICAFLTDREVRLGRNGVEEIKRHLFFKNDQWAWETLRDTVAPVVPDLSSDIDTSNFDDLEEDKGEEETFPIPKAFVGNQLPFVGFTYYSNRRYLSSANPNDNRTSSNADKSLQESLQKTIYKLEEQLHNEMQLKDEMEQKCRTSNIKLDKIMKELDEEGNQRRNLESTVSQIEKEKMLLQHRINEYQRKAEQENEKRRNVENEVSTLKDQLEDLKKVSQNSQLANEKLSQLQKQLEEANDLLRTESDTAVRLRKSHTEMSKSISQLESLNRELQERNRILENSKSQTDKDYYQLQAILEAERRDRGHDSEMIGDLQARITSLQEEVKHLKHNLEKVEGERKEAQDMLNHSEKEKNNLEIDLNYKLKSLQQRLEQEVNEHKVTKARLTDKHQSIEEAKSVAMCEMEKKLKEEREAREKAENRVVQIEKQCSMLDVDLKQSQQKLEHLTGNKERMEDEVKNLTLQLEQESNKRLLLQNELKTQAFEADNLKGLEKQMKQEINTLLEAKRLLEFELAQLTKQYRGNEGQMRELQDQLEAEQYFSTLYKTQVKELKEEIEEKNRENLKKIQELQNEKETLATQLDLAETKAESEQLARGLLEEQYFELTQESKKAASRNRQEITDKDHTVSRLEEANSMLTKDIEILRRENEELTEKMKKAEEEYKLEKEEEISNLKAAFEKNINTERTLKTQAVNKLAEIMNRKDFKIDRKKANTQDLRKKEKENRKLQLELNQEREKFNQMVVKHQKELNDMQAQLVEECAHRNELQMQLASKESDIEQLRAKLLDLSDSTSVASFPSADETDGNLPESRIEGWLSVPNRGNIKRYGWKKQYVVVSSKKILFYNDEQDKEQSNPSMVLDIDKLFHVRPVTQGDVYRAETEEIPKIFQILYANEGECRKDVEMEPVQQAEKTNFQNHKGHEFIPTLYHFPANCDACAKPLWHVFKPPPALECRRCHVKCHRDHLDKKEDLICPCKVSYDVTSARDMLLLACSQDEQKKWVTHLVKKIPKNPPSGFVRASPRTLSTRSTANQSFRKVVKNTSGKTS
Structure (SMILES),Percent inhibition of kinase labeling by ATP-biotin [1] [%],Percent inhibition of kinase labeling by ATP-biotin [2] [%],Percent inhibition of kinase labeling by ATP-biotin [3] [%],Percent inhibition of kinase labeling by ATP-biotin [4] [%],Percent inhibition of kinase labeling by ATP-biotin [5] [%],Percent inhibition of kinase labeling by ATP-biotin [6] [%],Percent inhibition of kinase labeling by ATP-biotin [7] [%],Percent inhibition of kinase labeling by ATP-biotin [8] [%],"EC50 [9, 12] [nM]",Percent inhibition of kinase labeling by ATP-biotin [10] [%],inhibition at 1 µM [1] [%],inhibition at 1 µM [2] [%],on-/off-pathway activity in cellular pathway profiling [11],inhibition at 1 µM [4] [%],inhibition at 1 µM [5] [%],inhibition at 1 µM [6] [%],inhibition at 1 µM [7] [%],"EC50 ([9]; Homo sapiens, HeLa) [nM]",inhibition at 1 µM [10] [%]
CCC(=O)Nc1cccc(C(=O)Nc2ccc(Nc3nccc(-c4cccnc4)n3)cc2)c1 [JNK-IN-6],13.4,12,24.3,−4.6,16.8,27,9.9,−1.4,6760,24.4,–,–,–,–,–,–,–,–,–
CN(C)C/C=C/C(=O)Nc1cccc(C(=O)Nc2ccc(Nc3nccc(-c4cccnc4)n3)cc2)c1 [JNK-IN-7],–,–,3.2,–,–,–,–,1.9,–,–,23.6,13.6,only on-pathway activity,81,91.8,-0.2,20.9,130,-11.9
Cc1cc(NC(=O)c2cccc(NC(=O)/C=C/CN(C)C)c2)ccc1Nc1nccc(-c2cccnc2)n1 [JNK-IN-8],–,–,3.2,–,–,–,–,−2.7,–,–,9.6,4.9,only on-pathway activity,0.8,18.7,24.6,-8,486,10
CN(C)C/C=C/C(=O)Nc1cccc(C(=O)Nc2ccc(Nc3nccc(-c4c(-c5ccccc5)nn5ccccc45)n3)cc2)c1 [JNK-IN-11],–,–,−10.4,–,–,–,–,56.1,–,–,20.8,40.9,off-pathway activity,5.4,99.3,-0.7,68.2,48,-8.2
CN(C)C/C=C/C(=O)Nc1cccc(C(=O)Nc2ccc(Nc3nccc(/C(C#N)=C4\Nc5ccccc5S4)n3)cc2)c1 [JNK-IN-12],−41.1,−79,−3.7,−14.9,−11.4,8.6,−23,7.9,605,−97,–,–,only on-pathway activity,–,–,–,–,–,–
